Source: PubChem
SENP6 inh: inhibitors of human SENP6 protease | AID 2599 | hit rate 1.8% among 330,000 | Recombinant SENP6 catalytic domain, aminoluciferin luminescence | inhibition, % at 10 µM;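 active = inhibition above about 50% at the single tested dose, limit read from the data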
SENP1 FRET inh: blocks the human SENP1 SUMO protease catalytic domain; inhibition, % at 10 µM; AID 624204; hit rate 0.21% among 360,000; Q9P0U3; recombinant SENP1 catalytic domain, CyPet-SUMO1-YPet FRET cleavage;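 active = inhibition at least 30% at 10 µM, raw YFP signal under a set limit, fluorescence ratio 0.5 to 1.5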
Target sequence (Q9P0U3 419-644 limits assumed): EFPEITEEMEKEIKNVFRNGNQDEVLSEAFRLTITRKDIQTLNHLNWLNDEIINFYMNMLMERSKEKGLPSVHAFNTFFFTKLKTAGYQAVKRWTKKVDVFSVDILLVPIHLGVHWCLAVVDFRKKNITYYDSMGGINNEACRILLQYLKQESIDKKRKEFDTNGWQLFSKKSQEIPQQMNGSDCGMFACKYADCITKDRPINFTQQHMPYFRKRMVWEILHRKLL
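Controls: no-enzyme wells low, DMSO-plus-enzyme wells high control. Test system: human recombinant His6-tagged SENP1 catalytic domain enzyme. Reagent: SFCypet-SUMO1-SFYpet FRET protein substrate, 25 nM final. Doses: one dose per compound, 10 µM, 0.5% DMSO. Detection: FRET, CFP and YFP emission. Timing: 50 min reaction at room temperature.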
SENP8 block-1: blocks human SENP8 cleavage of Nedd8 substrate; Q96LD8; recombinant SENP8, Nedd8 substrate fluorescence; inhibition, % at 20 µM; hit rate 0.64% among 360,000; in the data active = inhibition mostly above about 40%, no sharp cut-off; inactive = mostly below about 27%
Target sequence (Q96LD8 whole entry, looked up): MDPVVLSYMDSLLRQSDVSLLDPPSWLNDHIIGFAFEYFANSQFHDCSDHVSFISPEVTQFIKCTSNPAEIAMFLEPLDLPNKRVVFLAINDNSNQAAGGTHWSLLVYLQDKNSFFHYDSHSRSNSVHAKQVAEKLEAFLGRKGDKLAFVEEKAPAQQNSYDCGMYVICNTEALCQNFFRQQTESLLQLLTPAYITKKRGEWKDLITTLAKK
SENP7 inh: SENP7 protease inhibition | Q9BQF6 | recombinant SENP7, Z-RLRGG-aminoluciferin luminescence, 40 min | inhibition, % at 5 µM | hit rate 1.5% among 330,000;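 active = inhibition above about 50% at the single test dose, limit read from the data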
HSP90 refold inh: blocks HSP90-mediated luciferase refolding in reticulocyte lysate; Rabbit reticulocyte lysate, luciferase refolding luminescence, 3 h; inhibition, % at 5.6 µM; hit rate 0.91% among 290,000; AID 1789;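 active = inhibition above the screen-wide mean plus 3 SD, computed separately per campaign, cut at about 16% in these data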;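 also: inhibitors lower the luminescence because luciferase stays unfolded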
SENP8 block-2: blocks the human protease SENP8. hit rate 1.2% among 330,000. purified SENP8, Z-RLRGG-aminoluciferin cleavage, luminescence. Q96LD8. AID 2540. inhibition, % at 10 µM; in the data active = inhibition above about 50%
SENP8 confirm: confirmation of human SENP8 protease inhibitors | shares compounds with SENP7 inh | Recombinant SENP8, Z-RLRGG-aminoluciferin luminescence, 60 min | inhibition, % at 12.5 µM | hit rate 40% among 6,200 | AID 488912;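 active = mean inhibition across replicates above about 50%, limit read from the data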
SENP6 conf: confirmation of human SENP6 protease inhibitors; shares compounds with SENP7 inh; inhibition, % at 12.5 µM; recombinant SENP6, Z-RLRGG-aminoluciferin luminescence; AID 488915; hit rate 58% among 6,200
SENP7 confirm: confirmation of human SENP7 protease inhibitors | recombinant SENP7, Z-RLRGG-aminoluciferin luminescence, 40 min | hit rate 69% among 6,200 | AID 488917 | shares compounds with SENP7 inh | inhibition, % at 12.5 µM
Casp3 SENP sel: selectivity test for SENP inhibitors: human caspase-3 inhibition | shares compounds with SENP7 inh | purified caspase-3, Z-DEVD-aminoluciferin luminescence, 60 min | inhibition, % at 12.5 µM | hit rate 60% among 6,200 | AID 488918;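 active = mean inhibition above about 50%, limit read from the data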
Target sequence (P42574 28-227 limits assumed): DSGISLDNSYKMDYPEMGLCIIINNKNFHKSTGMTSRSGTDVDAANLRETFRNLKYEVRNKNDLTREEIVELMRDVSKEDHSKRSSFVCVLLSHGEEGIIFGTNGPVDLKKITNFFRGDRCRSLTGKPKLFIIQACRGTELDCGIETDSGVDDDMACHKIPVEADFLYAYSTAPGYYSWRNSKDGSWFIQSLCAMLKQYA
SENP luc ctr: luminescence interference (SENP counter-screen); Pre-incubated SENP8/Z-RLRGG-aminoluciferin, luciferase luminescence interference; shares compounds with SENP7 inh; hit rate 39% among 6,200; inhibition, % at 12.5 µM; AID 488919;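 active = mean inhibition above about 50% when retested at one dose, limit read from the data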
A number is an active result. Rows were chosen to be rich in hits. Some 2.9% of all compounds tested hit in one or more screens of this group.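 The calls were made as follows, unless noted: active = mean inhibition above about 50% in the one-dose retest (limit read from the data); inactive = the rest.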

Screening Cn1nnnc1SCC(=O)Nc1ccc2c(c1)OCO2 returned SENP6 inh inactive, SENP1 FRET inh inactive, SENP8 block-1 inactive, SENP7 inh inactive, HSP90 refold inh inactive and SENP8 block-2 inactive.
`CCOc1ccc(N=Cc2c(O)c3ccccc3oc2=O)cc1` gave SENP6 inh 91, SENP1 FRET inh inactive, SENP8 block-1 inactive, SENP7 inh 93, HSP90 refold inh inactive, SENP8 block-2 83, SENP8 confirm inactive, SENP6 conf inactive, SENP7 confirm 56, Casp3 SENP sel inactive and SENP luc ctr inactive.
Cc1cccc(-c2nc3cc([N+](=O)[O-])ccc3o2)c1 was read as SENP6 inh inactive, SENP1 FRET inh inactive, SENP8 block-1 inactive, SENP7 inh 82, HSP90 refold inh inactive, SENP8 block-2 inactive, SENP8 confirm inactive, SENP6 conf inactive, SENP7 confirm 72, Casp3 SENP sel 75 and SENP luc ctr inactive.
`O=C(Nc1sc2c(c1C(=O)O)CCC2)c1ccco1` gave SENP6 inh 97, SENP1 FRET inh inactive, SENP8 block-1 inactive, SENP7 inh 91, HSP90 refold inh inactive, SENP8 block-2 91, SENP8 confirm 94, SENP6 conf 94, SENP7 confirm 101, Casp3 SENP sel 96 and SENP luc ctr 93.
`Brc1cccc(-c2nnc(-c3ccccc3)o2)c1` gave SENP6 inh 87, SENP1 FRET inh inactive, SENP8 block-1 inactive, SENP7 inh 79, HSP90 refold inh inactive, SENP8 block-2 70, SENP8 confirm inactive, SENP6 conf 71, SENP7 confirm 93, Casp3 SENP sel 59 and SENP luc ctr inactive.
`COc1cc([N+](=O)[O-])cc(/C=N/NC(=O)C(C)Nc2cccc(C)c2)c1O` (stereo not given) gave SENP6 inh inactive, SENP1 FRET inh inactive, SENP8 block-1 inactive, SENP7 inh inactive, HSP90 refold inh inactive and SENP8 block-2 inactive.
For Clc1ccccc1-c1nc(-c2cccnc2)no1 the results were SENP6 inh 84, SENP1 FRET inh inactive, SENP8 block-1 inactive, SENP7 inh 81, HSP90 refold inh inactive, SENP8 block-2 64, SENP8 confirm inactive, SENP6 conf 72, SENP7 confirm 93, Casp3 SENP sel 77 and SENP luc ctr 64.
For C=CCOc1ccc(Br)cc1/C=C1\NC(=S)N(C(C)=O)C1=O the results were SENP6 inh inactive, SENP1 FRET inh inactive, SENP8 block-1 inactive, SENP7 inh inactive, HSP90 refold inh inactive and SENP8 block-2 inactive.
O=C(OCc1ccccc1Cl)c1cccnc1Cl was read as SENP6 inh 63, SENP1 FRET inh inactive, SENP8 block-1 inactive, SENP7 inh inactive, HSP90 refold inh inactive, SENP8 block-2 inactive, SENP8 confirm inactive, SENP6 conf inactive, SENP7 confirm 72, Casp3 SENP sel inactive and SENP luc ctr inactive.
Screening Cc1cc(=O)oc2cc(OCC(=O)Nc3nccs3)ccc12 returned SENP6 inh inactive, SENP1 FRET inh inactive, SENP8 block-1 inactive, SENP7 inh inactive, HSP90 refold inh inactive and SENP8 block-2 inactive.
For O=C(Nc1nc2c(Cl)cccc2s1)c1ccc(Br)o1 the results were SENP6 inh inactive, SENP1 FRET inh inactive, SENP8 block-1 inactive, SENP7 inh inactive, HSP90 refold inh inactive and SENP8 block-2 inactive.
Screening Cc1cc(C(=O)Nc2ccc3c(c2)OCCO3)c(C)o1 returned SENP6 inh inactive, SENP1 FRET inh inactive, SENP8 block-1 inactive, SENP7 inh 51, HSP90 refold inh inactive, SENP8 block-2 inactive, SENP8 confirm inactive, SENP6 conf inactive, SENP7 confirm 84, Casp3 SENP sel 81 and SENP luc ctr 67.
O=C(Nc1ccccc1)N1CC=C(c2ccccc2)CC1 was read as SENP6 inh inactive, SENP7 inh inactive, HSP90 refold inh inactive and SENP8 block-2 inactive.
CSc1ncccc1C(=O)OCc1ccccc1 was read as SENP6 inh 54, SENP1 FRET inh inactive, SENP8 block-1 inactive, SENP7 inh inactive, HSP90 refold inh inactive, SENP8 block-2 inactive, SENP8 confirm inactive, SENP6 conf inactive, SENP7 confirm 60, Casp3 SENP sel inactive and SENP luc ctr inactive.
For O=C(N/N=C/c1ccc(-c2ccccc2Cl)o1)c1ccccc1 the results were SENP6 inh inactive, SENP1 FRET inh inactive, SENP8 block-1 inactive, SENP7 inh inactive, HSP90 refold inh inactive and SENP8 block-2 inactive.
`COCCn1c(N)c(C#N)c2nc3ccccc3nc21` gave SENP6 inh inactive, SENP1 FRET inh inactive, SENP8 block-1 inactive, SENP7 inh inactive, HSP90 refold inh inactive and SENP8 block-2 inactive.
Screening Nc1ccc(Br)c2c1C(=O)c1ccccc1C2=O returned SENP6 inh inactive, SENP7 inh inactive, HSP90 refold inh inactive and SENP8 block-2 inactive.
`COc1ccc(/C=C/C(=O)c2ccc(O)cc2)cc1CN1CCOCC1` gave SENP6 inh inactive, SENP1 FRET inh inactive, SENP8 block-1 inactive, SENP7 inh inactive, HSP90 refold inh inactive and SENP8 block-2 inactive.
For O=C(COc1ccccc1/C=C1\SC(=S)NC1=O)Nc1ccc(F)cc1 the results were SENP6 inh inactive, SENP1 FRET inh inactive, SENP8 block-1 inactive, SENP7 inh inactive and SENP8 block-2 inactive.
`O=C(Nc1cccc([N+](=O)[O-])c1)c1ccc2c(c1)OCCO2` gave SENP6 inh 72, SENP1 FRET inh inactive, SENP8 block-1 inactive, SENP7 inh 75, HSP90 refold inh inactive, SENP8 block-2 63, SENP8 confirm 68, SENP6 conf 70, SENP7 confirm 93, Casp3 SENP sel 72 and SENP luc ctr 80.
`Cc1ccc(C(=O)COC(=O)c2cccc(NC(=O)c3ccc([N+](=O)[O-])cc3[N+](=O)[O-])c2)cc1` gave SENP6 inh 67, SENP1 FRET inh inactive, SENP8 block-1 inactive, SENP7 inh 66, HSP90 refold inh inactive, SENP8 block-2 inactive, SENP8 confirm inactive, SENP6 conf inactive, SENP7 confirm 69, Casp3 SENP sel inactive and SENP luc ctr inactive.
For O=C(Nc1cc(Cl)cc(Cl)c1)N1CCCC1 the results were SENP6 inh inactive, SENP1 FRET inh inactive, SENP8 block-1 inactive, SENP7 inh inactive, HSP90 refold inh inactive and SENP8 block-2 inactive.
For CC(=Nc1ccccc1)c1sc2ccccc2c1O the results were SENP6 inh 85.2, SENP1 FRET inh inactive, SENP8 block-1 inactive, SENP7 inh 75.7, HSP90 refold inh inactive, SENP8 block-2 80.3, SENP8 confirm 88.3, SENP6 conf 88.5, SENP7 confirm 98.5, Casp3 SENP sel 76.9 and SENP luc ctr 75.7.
